NadD block: NadD (S. aureus) enzyme inhibition. purified NadD enzyme, colorimetric absorbance read-out. inhibition, % at 20 µM. AID 602399. 0.78% of 360,000 active; in the data active = inhibition above about 26%
SUMO1-SIM PPI: alters human SUMO1 binding to SIM partners. AID 602429. inhibition, % at 20 µM. 0.33% of 360,000 active. SUMO1 binding to a labelled peptide, TR-FRET, 1 h. P63165; in the data active = inhibition above about 37%
Target sequence (P63165 whole entry, looked up): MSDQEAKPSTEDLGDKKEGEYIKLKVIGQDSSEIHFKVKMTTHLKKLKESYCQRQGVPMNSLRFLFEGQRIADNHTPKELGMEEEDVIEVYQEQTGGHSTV
STEP inh: STEP (human) phosphatase inhibition. inhibition, % at 20 µM. recombinant STEP, OMFP fluorogenic substrate, fluorescence. 0.25% of 360,000 active;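 active = inhibition at 20 µM, scaled per plate between control wells, above about 37%, limit read from the data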;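 also: 0% = DMSO with enzyme and substrate and 100% = substrate only without enzyme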
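medium = Bis-Tris buffer pH 6.0, 2.5 mM DTT, 0.005% Tween 20 | test system = STEP (striatal-enriched tyrosine phosphatase) enzyme, cell-free | measure = normalized % inhibition | compound dosing = 20 µM, 1% DMSO | also added = 25 µM OMFP | schedule = reaction 20 min, ambient temperature | measured by = fluorescence read at 480 nm ex / 540 nm em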
LMPTP block: LMPTP (human) inhibition | 0.22% of 360,000 active | recombinant LMPTP-A, OMFP fluorogenic substrate, fluorescence intensity | inhibition, % at 20 µM;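 active = compounds that cut the enzyme signal by at least half of the control window in the single-dose screen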;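 also: plate controls were DMSO wells with enzyme plus substrate for no effect and substrate without enzyme for full effect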
Target sequence (P24666 whole entry, looked up): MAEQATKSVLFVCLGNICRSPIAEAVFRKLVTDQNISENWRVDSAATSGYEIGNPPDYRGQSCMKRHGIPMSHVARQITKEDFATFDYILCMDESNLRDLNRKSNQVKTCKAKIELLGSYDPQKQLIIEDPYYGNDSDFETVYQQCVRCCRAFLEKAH
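Material: LMPTP-A; amount: 0.625 nM enzyme; doses: single 20 µM dose; times: reaction 50 min, room temperature, dark; technique: fluorescence intensity of OMFP turnover product; benchmarks: no-enzyme and uninhibited controls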
Scp1 inh: inhibitors of human Scp-1 phosphatase; Q9GZU7; Recombinant Scp1, phosphopeptide, malachite green phosphate absorbance; inhibition, % at 20 µM; 0.88% of 340,000 active;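 active = inhibition above about 50% at 20 µM, limit read from the data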;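 also: plate controls were DMSO wells with enzyme for no effect and wells lacking enzyme for full effect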
Target sequence (Q9GZU7 76-261 limits assumed): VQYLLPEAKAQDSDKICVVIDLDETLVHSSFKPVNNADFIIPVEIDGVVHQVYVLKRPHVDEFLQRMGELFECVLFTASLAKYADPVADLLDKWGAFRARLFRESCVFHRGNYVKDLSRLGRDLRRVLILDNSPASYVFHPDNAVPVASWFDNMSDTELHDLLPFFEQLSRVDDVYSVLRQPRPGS
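assay system = SCP-1 phosphatase catalytic domain, residues 76-261 | buffer or medium = 50 mM Tris acetate pH 5.5, 0.005% Tween-20, 10 mM MgCl2 | incubation = enzyme reaction 45 min at room temperature, colour 5 min, stabilisation 30 min | signal = Phosphate-binding colour reagent, absorbance read at 630 nm | measure = % inhibition at 20 µM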
DNMT1 inh: DNMT1 (human) enzyme inhibition. inhibition (reported as % activation of signal), % at 10 µM. AID 588458. 0.83% of 360,000 active. DNMT1 molecular beacon, Hinp1I cleavage, fluorescence; in the data active = inhibition above about 50%
DNMT1 confirm: DNMT1 inhibition confirmation, single concentration; shares compounds with DNMT1 inh; DNMT1 molecular beacon HinP1I cleavage, fluorescence; inhibition, % at 10 µM; 8% of 2,300 active;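 active = average inhibition of at least 30% in the single-concentration confirmation test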
Beacon interf: counter-screen for DNMT1 inhibitors: spectral interference; activation (fluorescence interference), % at 10 µM; DNMT1 molecular beacon spectral interference counterscreen, fluorescence 485/520; shares compounds with DNMT1 inh; 1% of 2,300 active; AID 602387;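 active = activation of at least 30% at 10 µM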;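 also: DNMT1 catalytic domain with a HinP1I cleavage step and a FAM/dabcyl DNA beacon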
An asterisk follows results filed as active; . = not tested or not shown. This is a sample that favours compounds with a hit; in the whole collection about 2.4% have one here.

SMILES | NadD block | SUMO1-SIM PPI | STEP inh | LMPTP block | Scp1 inh | DNMT1 inh | DNMT1 confirm | Beacon interf
CCCNC(=O)C1(S(=O)(=O)c2ccccc2)CC=CC1 | -6 | -3 | -3 | -2 | -6 | 92* | 2 | 2
COc1cccc(/C=C/c2ccncc2)c1OC | -7 | -7 | -4 | -2 | -1 | -1 | . | .
COC(=O)c1cc(-c2ccc(S(=O)(=O)N3CCCC(C)C3)cc2)c(C(F)(F)F)s1 (stereo unspecified) | 5 | 2 | 5 | 5 | -2 | 1 | . | .
O=C1N=C(N2CCOCC2)SC1=Cc1ccco1 | 2 | -16 | -2 | -1 | -1 | 81* | 4 | 5
COc1ccc2cc3c(N)nn(C(=O)Cc4ccc(Cl)cc4)c3nc2c1 | 21 | 3 | 1 | 1 | -3 | 69* | 0 | 1
CC1CCCCC1NC(=O)c1ccc(CSc2nc3ccncc3[nH]2)cc1 (stereo unspecified) | -2 | 1 | 2 | 15 | -9 | 0 | . | .
CCN(CC)S(=O)(=O)c1ccc2[nH]c(=O)[nH]c2c1 | 7 | 2 | 0 | 0 | -4 | -3 | . | .
CC(/C=C1\SC(=S)N(c2ccc(C(=O)O)cc2)C1=O)=C\c1ccccc1 | 14 | 57* | 2 | 17 | 18 | 110* | 6 | 0
CN(/N=C/c1c[nH]c2ccccc12)c1cnn(-c2ccc(F)c(Cl)c2)c(=O)c1Cl | 18 | -1 | -3 | 1 | 3 | 111* | 3 | 8
Cc1cc(C)c(NC(=O)CNC(=O)c2ccc(-n3cncn3)c([N+](=O)[O-])c2)c(C)c1 | 0 | -30 | 0 | 0 | -3 | 0 | . | .
CC(=O)Nc1ccc(SCC(=O)c2cc(C)ccc2C)cc1 | -1 | 3 | 0 | 0 | -6 | 86* | 8 | 6
CCCCCCn1c(=O)[nH]c2nc3cc(N)c(C)cc3nc2c1=O | 17 | -24 | -199 | -11 | -3 | 63* | 74* | 118*
CCOC(=O)C1(Cc2ccccc2C)CCCN(C(=O)c2ccnn2C)C1 (stereo unspecified) | -12 | 2 | 2 | 1 | -7 | -1 | . | .
COc1ccc(CCn2c(O)cc3nn(-c4nc5ccccc5s4)c(=O)c-3c2C)cc1 | 73* | 14 | 11 | 53* | 62* | 79* | 11 | 44*
Cc1ccc(NC(=O)COC(=O)CCCC2=NS(=O)(=O)c3ccccc3N2)cc1C | -11 | -4 | -1 | -1 | 3 | 3 | . | .
O=C(NNC(=O)c1ccc2ncccc2c1)c1ccc(Cl)cc1 | 4 | 1 | 0 | 0 | -1 | 1 | . | .
C/C(CC(=O)Nc1ccc2c(c1)OCO2)=N\NC(=O)c1ccc(N)cc1 | -3 | 1 | -2 | -3 | -7 | -2 | . | .
CCCCN1C(=O)CCC(C(=O)O)C1c1ccc([N+](=O)[O-])cc1 (stereo unspecified) | -5 | -6 | -3 | 0 | -4 | -1 | . | .
Clc1ccc(CO/N=C2\CCCc3nonc32)cc1 | -6 | 1 | 4 | 0 | -14 | -11 | . | .
COc1cc(OC)cc(C(=O)NCC(=O)OCc2ccc(Cl)c(Cl)c2)c1 | -9 | 3 | -1 | 3 | -9 | 0 | . | .
COc1cc(OC)cc(C(=O)NC(C(=O)OCn2nnc3ccccc3c2=O)C(C)C)c1 (stereo unspecified) | -2 | -4 | 0 | -1 | -5 | 87* | 5 | 3
O=C(O)CCc1ccc(-c2ccc(Br)cc2)n1Cc1ccco1 | 8 | 7 | 2 | 2 | 2 | 73* | 10 | 2
CC(C)C(=O)Nc1ccc(Cl)cc1-c1nc2ccccc2[nH]c1=O | -2 | -9 | 1 | -2 | -8 | 1 | . | .
CC(C)NC(=O)N(C)C[C@H]1OCCCC[C@H](C)Oc2ccc(NC(=O)NC3CCCCC3)cc2C(=O)N([C@H](C)CO)C[C@@H]1C | -1 | 1 | 1 | -2 | . | 3 | . | .
O=C(CCNC(=O)N1CC(=O)Nc2ccccc21)NCc1ccc(F)cc1 | -2 | -1 | 0 | -1 | -7 | -1 | . | .
